# Lipid droplet: modulators of hepatic lipid droplet formation; AML12 mouse hepatocytes, oleate lipid droplets, BODIPY imaging; inhibition, % at 6.5 µM; 240,000 compounds, 0.4% hits; AID 1656;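 active = lipid droplet intensity inhibited by at least 50%, with more than 500 cells counted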
#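 System: AML12 hepatocytes (mouse). Probe or stimulus: oleic acid at 100 µM to induce lipid droplet formation. Times: overnight treatment with compound plus oleate. Detection: Image-based BODIPY and DAPI two-channel analysis. Evaluation: percent inhibition of filter-corrected integrated lipid droplet intensity per well.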
# 697 NFkB inh: inhibitors of the PMA/ionomycin-induced NF-kB reporter in 697 B cells. inhibition, % at 4 µM. 697 B-cell NF-kB luciferase reporter, 16 h. 330,000 compounds, 0.33% hits; in the data active = inhibition above about 35%
# aSyn UTR inh: MLPCN primary screen, SNCA 5' untranslated region; 300,000 compounds, 0.82% hits; AID 1813; alpha-synuclein 5'UTR reporter, inhibitor activity; inhibition, % (tested at 7.5 µM); in the data active = inhibition above about 60%;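 also: H4 neuroglioblastoma cells stably carrying SNCA 5'UTR luciferase fusion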
# Jurkat NFkB inh: inhibitors of the PMA/ionomycin-induced NF-kB reporter in Jurkat cells; PMA/ionomycin-induced NF-kB luciferase reporter, luminescence; inhibition, % at 4 µM; 330,000 compounds, 0.53% hits; AID 435003; in the data active = inhibition above about 50%
# APP 5UTR inh: APP translation inhibition; SH-SY5Y APP 5'UTR-luciferase reporter, luminescence; 190,000 compounds, 0.82% hits; inhibition, % at 2 µM; AID 1285;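 active = inhibition above a set limit, derived from the sample mean plus 3 SD, cut at about 45% in these data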
# H9c2 TAG inh: inhibitors of triacylglycerol accumulation; H9c2 cells, Nile Red lipid (TAG) fluorescence; cells loaded with 200 µM oleic acid; inhibition, % at 12.5 µM; 230,000 compounds, 0.66% hits;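 active = pattern-corrected inhibition of lipid staining of at least 50% with the nuclear-stain viability signal not falling by more than 50%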
# Jurkat NFkB conf: lowers PMA/ionomycin-induced NF-kB signal in Jurkat cells; Jurkat NF-kB luciferase, 16 h; 2,700 compounds, 27% hits; inhibition, % at 4 µM; shares compounds with Jurkat NFkB inh;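 active = inhibition reaching about 45% at 4 µM in either replicate, limit read from the data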
# Hits are given with their value; - = inactive; ? = inconclusive; . = not tested or not shown. Hits are enriched below; roughly 1.9% of the tested compounds scored in any of these assays.
SMILES,Lipid droplet,697 NFkB inh,aSyn UTR inh,Jurkat NFkB inh,APP 5UTR inh,H9c2 TAG inh,Jurkat NFkB conf
CN(C)c1nc(Nc2ccc(F)cc2)nc(Oc2ccc(F)cc2)n1,-,-,-,-,.,.,.
CCCNC(=O)c1ccc(-c2nc3ccccc3s2)s1,-,-,79.2,-,-,-,-
CCc1nn2c(NCCOC)cc(C)nc2c1-c1ccc(F)cc1,-,-,-,-,-,-,.
COC(=O)c1cc2c([nH]c1=O)CCCC2=O,.,.,.,.,.,-,.
Cc1ccc(-c2nc(-c3ccccn3)no2)cc1,.,-,99,69,-,-,79
N=c1c(C(=O)NC2CCCCC2)cc2c(=O)n3ccccc3nc2n1CCc1ccccc1,-,-,-,58.2,.,.,-
Cn1nc([N+](=O)[O-])nc1Sc1nnc(-c2ccccc2)o1,?,-,92,74,95,-,70
CCCCCCCCSC1=CC(=O)C(OC)=C(OC)C1=O,.,.,.,.,.,-,.
COc1cccc(C2Nc3ccc4ccccc4c3C3=C2C(=O)CCC3)c1O (stereo unspecified),-,-,-,-,.,.,.
Fc1ccccc1/C=N/Nc1nc(-c2ccccn2)nc2ccccc12,-,-,81,61,.,.,-
O=C(NCc1cccs1)c1ccc2nc([C@@H]3O[C@H](CO)[C@H](O)[C@H](O)[C@H]3O)[nH]c2c1,.,.,.,.,.,-,.
O=S(=O)(c1ccc2c(c1)OCCO2)N1CCC(O)(c2ccc(Cl)cc2)CC1,-,-,-,-,-,-,.
Cc1ccc(-n2[nH]c(=O)c(-c3ccccn3)c2C)cc1,-,-,97,58,-,-,-
Cc1ccccc1-n1nnnc1Sc1nnnn1-c1ccccc1,-,-,.,-,-,-,.
CC(C)(C)Nc1nc2cc([N+](=O)[O-])ccc2o1,-,-,-,-,.,-,.
COc1ccc(C2=CC(=O)C[C@H](c3ccc(OC)cc3)C2)cc1,.,-,.,-,.,.,.
CN1OC[C@@H]2CN(C(=O)CCc3ccccc3)[C@H](c3cccc(Oc4ccccc4)c3)C[C@@H]21,.,.,.,.,.,-,.
O=C1C=C(NCCOC23CC4CC(CC(C4)C2)C3)C2(CCCCC2)O1,-,-,-,-,-,-,.
N#C/C(=C\c1ccc(OCc2ccc(C(=O)O)cc2)cc1)C(=O)N1CCOCC1,-,-,93.0,65.8,55.8,-,59.8
COc1cc2cc(c1Cl)N(C)C(=O)CC(OC(=O)C(C)N(C)C(C)=O)C1(C)OC1C(C)C1CC(O)(NC(=O)O1)C(OC)C=CC=C(C)C2 (stereo unspecified),.,.,.,.,.,-,.
O=C(Nc1ccc(Cl)cc1Cl)c1cc2ccccc2o1,-,-,-,-,.,.,-
N=c1c(C(=O)NCCc2ccccc2)cc2c(=O)n3ccccc3nc2n1CCCN1CCOCC1,-,-,-,52.9,.,.,-
CCOc1cc(S(=O)(=O)NCCc2ccc(OC)c(OC)c2)c(OCC)cc1-n1cnnn1,-,-,-,-,-,.,.
O=C(Nc1c(Cl)cc2c(c1Cl)Cc1cc([N+](=O)[O-])ccc1-2)C(Cl)Cl,.,.,.,.,.,-,.
CC(=O)c1ccc(OCC(=O)Nc2ccccc2N2CCCC2)cc1,-,-,-,-,.,-,.
SMILES,Lipid droplet,697 NFkB inh,aSyn UTR inh,Jurkat NFkB inh,APP 5UTR inh,H9c2 TAG inh,Jurkat NFkB conf
Nc1cc(Cl)ccc1C(=O)OCC(=O)NCc1cccs1,.,-,.,-,.,-,.
Cn1cc(-c2coc3c(C(=O)NCc4ccco4)cccc23)cn1,.,.,.,.,.,-,.
CCCC(=NCCc1c(C)[nH]c2ccccc12)C1=C(O)CC(c2ccccc2)CC1=O (stereo unspecified),?,-,86.5,54.0,84.2,.,-
CCCCCc1ccc(-c2cn(CCc3c[nH]c4ccccc34)nn2)cc1,-,-,-,55.7,.,-,-
O=C(N/N=C/c1ccc(OC(=O)c2ccco2)cc1)c1ccc[n+]([O-])c1,.,-,-,-,.,-,.
CC(Oc1ccc(Br)cc1Cl)C(=O)Nc1ccncc1 (stereo unspecified),-,-,-,53,.,-,-
Brc1ccc(-c2nc3ccccc3s2)s1,.,-,-,-,-,.,-
COc1ccccc1C(=O)Nc1cccc2c1CCCC2,-,-,-,-,.,.,.
O=C(Nc1ccncc1)c1ccc(Cl)c(S(=O)(=O)N2CCc3ccccc32)c1,.,-,-,60,.,-,79

# High-throughput results deposited in PubChem by several laboratories.
